Data from ChEMBL document CHEMBL1156177, “Conjugates of plumbagin and phenyl-2-amino-1-thioglucoside inhibit MshB, a deacetylase involved in the biosynthesis of mycothiol” (Bioorg Med Chem, 2010).

T1: 1D-myo-inositol 2-acetamido-2-deoxy-alpha-D-glucopyranoside deacetylase (Mycobacterium tuberculosis) (UniProt P9WJN3)
T1 sequence (whole entry): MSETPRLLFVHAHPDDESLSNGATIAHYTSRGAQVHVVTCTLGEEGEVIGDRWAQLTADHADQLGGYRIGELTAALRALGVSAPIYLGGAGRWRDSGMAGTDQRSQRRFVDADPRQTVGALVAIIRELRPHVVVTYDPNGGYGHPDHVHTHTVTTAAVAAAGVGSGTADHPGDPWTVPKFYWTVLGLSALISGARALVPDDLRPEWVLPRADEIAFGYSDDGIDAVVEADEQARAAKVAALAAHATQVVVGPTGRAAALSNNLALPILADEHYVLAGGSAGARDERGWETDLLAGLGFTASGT

T2: 1D-myo-inositol 2-acetamido-2-deoxy-alpha-D-glucopyranoside deacetylase (Mycobacterium tuberculosis, UniProt P9WJN3)
T2 sequence (P9WJN3 whole entry): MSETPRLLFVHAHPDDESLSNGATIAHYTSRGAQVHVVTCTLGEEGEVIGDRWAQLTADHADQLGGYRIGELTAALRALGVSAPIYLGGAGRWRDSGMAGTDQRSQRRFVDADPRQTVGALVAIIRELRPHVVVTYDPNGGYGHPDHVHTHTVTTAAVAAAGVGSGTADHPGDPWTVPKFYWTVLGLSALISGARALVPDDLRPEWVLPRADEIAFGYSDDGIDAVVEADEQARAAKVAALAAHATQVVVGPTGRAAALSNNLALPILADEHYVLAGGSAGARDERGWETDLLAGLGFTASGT


How the values were obtained:
[1] = test system: Mycolicibacterium smegmatis; experiment: Inhibition of Mycobacterium smegmatis Mca at 250 uM after 10 mins by HPLC analysis
How it was run: (§1)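 Native Mca purified from M. smegmatis by (NH4)2SO4 cut (15–50%), DEAE, hydroxyapatite and size-exclusion HPLC. 8.0 nmol of the bimane substrate MSmB and 8.0 nmol inhibitor (250 µM each) in Na-Hepes pH 7.5 with NaCl, 40 µl final volume, run 10 min at 37 °C. Stopped with acetonitrile/TFA and 60 °C for 10 min. Product read by C-18 HPLC with fluorescence detection (ex 396/em 482 nm).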

[2] = biological target: T1, 1D-myo-inositol 2-acetamido-2-deoxy-alpha-D-glucopyranoside deacetylase (Mycobacterium tuberculosis); experiment: Inhibition of Mycobacterium tuberculosis MshB expressed in Escherichia coli BL21 at 500 uM after 10 mins by HPLC analysis
How it was run: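 Recombinant MshB (E. coli BL21(DE3) pLysS, purified) assayed with GlcNAc-Ins and inhibitor, each at 500 μM, in 40 μl with 1.0 μmol Na-Hepes pH 7.5, 1.0 μmol NaCl, 3.26 μg MshB; 10 min at 37 °C; stopped with acetonitrile/TFA, 60 °C 10 min; GlcN-Ins measured by C-18 hplc as AccQ-Fluor derivative; percent inhibition.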

[3] = biological target: T1, 1D-myo-inositol 2-acetamido-2-deoxy-alpha-D-glucopyranoside deacetylase (Mycobacterium tuberculosis); experiment: Activity at Mycobacterium tuberculosis MshB expressed in Escherichia coli BL21 at 250 uM assessed per mg of protein by HPLC analysis
How it was run: (§2)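 Recombinant MshB from E. coli BL21(DE3) pLysS (IPTG 0.4 mM, 18 °C) purified by DEAE, Zn-IMAC and gel filtration. Substrates (GlcNAc glycosides, 250 μM for single-point comparison) incubated with 8.15 μg MshB, 1 μmol NaCl, 1 μmol Hepes pH 7.5 in 40 μl, 10 min, 37 °C; product quantified by C-18 hplc (UV for phenyl aglycons, dansylated for cyclohexyl) against complete-cleavage calibration curves.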

[4] = biological target: T1, 1D-myo-inositol 2-acetamido-2-deoxy-alpha-D-glucopyranoside deacetylase (Mycobacterium tuberculosis); experiment: Ratio of Kcat to Km for Mycobacterium tuberculosis MshB
How it was run: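 GlcNAc-Ins varied 50–2000 μM with 3.26 μg purified recombinant MshB, 1.0 μmol Na-Hepes pH 7.5, 1.0 μmol NaCl in 40 μl, 10 min at 37 °C; GlcN-Ins quantified by hplc as AccQ-Fluor derivative.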

[5] = biological target: T2, 1D-myo-inositol 2-acetamido-2-deoxy-alpha-D-glucopyranoside deacetylase; experiment: Inhibition of Mycobacterium tuberculosis MshB expressed in Escherichia coli BL21 after 10 mins by HPLC analysis
[6] = test system: Mycolicibacterium smegmatis; experiment: Activity at Mycobacterium smegmatis Mca by HPLC analysis; how it was run: as §1
[7] = substrate: CC(=O)N[C@@H]1[C@@H](O)[C@H](O)[C@@H](CO)O[C@@H]1Sc1ccccc1; experiment: (§3) Activity at Mycobacterium tuberculosis MshB expressed in Escherichia coli BL21 by HPLC analysis; how it was run: as §2
[8] = substrate: CC(=O)N[C@H]1[C@@H](O[C@@H]2[C@H](O)[C@H](O)[C@@H](O)[C@H](O)[C@H]2O)O[C@H](CO)[C@@H](O)[C@@H]1O; experiment: as §3; how it was run: as §2
[9] = substrate: CC(=O)N[C@@H]1[C@@H](O)[C@H](O)[C@@H](CO)O[C@@H]1Sc1ccccc1; experiment: (§4) Activity at Mycobacterium tuberculosis MshB expressed in Escherichia coli BL21 assessed per mg of protein by HPLC analysis; how it was run: as §2
[10] = substrate: CC(=O)N[C@H]1[C@@H](O[C@@H]2[C@H](O)[C@H](O)[C@@H](O)[C@H](O)[C@H]2O)O[C@H](CO)[C@@H](O)[C@@H]1O; experiment: as §4; how it was run: as §2

Molecule	inhibition [1] [%]	inhibition [2] [%]	further results
N[C@@H]1[C@@H](O)[C@H](O)[C@@H](CO)O[C@@H]1SC1CCCCC1	0	16.4	–
CC(=O)N[C@H]1[C@@H](O[C@@H]2[C@H](O)[C@H](O)[C@@H](O)[C@H](O)[C@H]2O)O[C@H](CO)[C@@H](O)[C@@H]1O	–	–	Activity [3]: 106 nmol/min/mg; Ratio [4]: 690 M⁻¹ s⁻¹
CC1=C(CCCCC(=O)N[C@@H]2[C@@H](O)[C@H](O)[C@@H](CO)O[C@@H]2Sc2ccccc2)C(=O)c2c(O)cccc2C1=O	23.2	81.4	Ki [5]: 94 µM
CC(=O)N[C@@H]1[C@@H](O)[C@H](O)[C@@H](CO)O[C@@H]1Sc1ccc([N+](=O)[O-])cc1[N+](=O)[O-]	0	29.4	–
CC(=O)N[C@@H]1[C@@H](O)[C@H](O)[C@@H](CO)O[C@H]1Sc1ccccc1	0	15.1	–
CC(=O)N[C@@H](CSSc1ccc2cc(O)ccc2c1)C(=O)NC1[C@@H](OC2[C@H](O)[C@H](O)C(O)[C@@H](O)[C@H]2O)O[C@H](CO)[C@@H](O)[C@@H]1O (stereo partly drawn)	–	–	Km [6]: 328 µM
CC(O)C[C@H]1[C@@H](OC2CCCCC2)O[C@H](CO)[C@@H](O)[C@@H]1O (stereo partly drawn)	20.5	11.4	–
CC(=O)N[C@@H]1[C@@H](O)[C@H](O)[C@@H](CO)O[C@H]1SCc1ccccc1	0	13.3	–
CC1=C(CCC(=O)N[C@@H]2[C@@H](O)[C@H](O)[C@@H](CO)O[C@@H]2Sc2ccccc2)C(=O)c2c(O)cccc2C1=O	28.8	57.4	Ki [5]: 167 µM
CC(=O)C[C@H]1[C@@H](OC2CCCCC2)O[C@H](CO)[C@@H](O)[C@@H]1O	17.2	6.7	–
CC(=O)N[C@@H]1[C@@H](O)[C@H](O)[C@@H](CO)O[C@@H]1SC1CCCCC1	–	–	Activity [3]: 6.11 nmol/min/mg
OC[C@H]1O[C@H](OC2CCCCC2)[C@@H]2CC(O)CO[C@H]2[C@@H]1O (stereo partly drawn)	35	6.6	–
CCC[C@H]1[C@@H](OC2CCCCC2)O[C@H](CO)[C@@H](O)[C@@H]1O	22	0	–
CC(=O)N[C@H]1[C@@H](OC2CCCCC2)O[C@H](CO)[C@@H](O)[C@@H]1O	–	–	Activity [3]: 6.07 nmol/min/mg
N[C@@H]1[C@@H](O)[C@H](O)[C@@H](CO)O[C@@H]1Sc1ccccc1	17	6.1	–
O=C(CCl)N[C@@H]1[C@@H](O)[C@H](O)[C@@H](CO)O[C@@H]1SC1CCCCC1	0	14.9	–
CC(=O)N[C@@H]1[C@@H](O)[C@H](O)[C@@H](CO)O[C@@H]1Sc1ccccc1	–	–	Activity [3]: 27 nmol/min/mg; Ratio [4]: 69.4 M⁻¹ s⁻¹
C=CC[C@H]1[C@@H](OC2CCCCC2)O[C@H](CO)[C@@H](O)[C@@H]1O	73.8	0	–
O=C(Nc1ccccc1)N[C@@H]1[C@@H](O)[C@H](O)[C@@H](CO)O[C@@H]1SC1CCCCC1	15	17	–
OC[C@H]1O[C@H](OC2CCCCC2)[C@H](CC2CO2)[C@@H](O)[C@@H]1O (stereo partly drawn)	19.4	19.7	–
CO[C@H]1OCC(S[C@H]2O[C@H](CO)[C@@H](O)[C@H](O)[C@H]2NC(C)=O)C[C@H]1O (stereo partly drawn)	27	0	–
CC(=N)N[C@@H]1[C@@H](O)[C@H](O)[C@@H](CO)O[C@@H]1SC1CCCCC1	6.8	0	–
CS(=O)(=O)N[C@@H]1[C@@H](O)[C@H](O)[C@@H](CO)O[C@@H]1SC1CCCCC1	0	0	–
CC1=C(CCCCCC(=O)N[C@@H]2[C@@H](O)[C@H](O)[C@@H](CO)O[C@@H]2Sc2ccccc2)C(=O)c2c(O)cccc2C1=O	44.5	94.8	Ki [5]: 16.8 µM
CC1=C(CCCC(=O)N[C@@H]2[C@@H](O)[C@H](O)[C@@H](CO)O[C@@H]2Sc2ccccc2)C(=O)c2c(O)cccc2C1=O	37.8	81.6	–
C=CC[C@H]1[C@H](OC2CCCCC2)O[C@H](CO)[C@@H](O)[C@@H]1O	9.3	0	–
1D-myo-inositol 2-acetamido-2-deoxy-alpha-D-glucopyranoside deacetylase (Mycobacterium tuberculosis), P9WJN3 (protein) MSETPRLLFVHAHPDDESLSNGATIAHYTSRGAQVHVVTCTLGEEGEVIGDRWAQLTADHADQLGGYRIGELTAALRALGVSAPIYLGGAGRWRDSGMAGTDQRSQRRFVDADPRQTVGALVAIIRELRPHVVVTYDPNGGYGHPDHVHTHTVTTAAVAAAGVGSGTADHPGDPWTVPKFYWTVLGLSALISGARALVPDDLRPEWVLPRADEIAFGYSDDGIDAVVEADEQARAAKVAALAAHATQVVVGPTGRAAALSNNLALPILADEHYVLAGGSAGARDERGWETDLLAGLGFTASGT	–	–	Km [7]: 1700 µM; kcat [7]: 0.12 s⁻¹; Km [8]: 348 µM; kcat [8]: 0.24 s⁻¹; Vmax [9]: 214 nmol/min/mg; Vmax [10]: 437 nmol/min/mg
